Data reported in ChEMBL document CHEMBL4138250, “Regioselective IBX-Mediated Synthesis of Coumarin Derivatives with Antioxidant and Anti-influenza Activities” (J Nat Prod, 2017).
Values after ≈ are worked out from the molar mass of the structure shown.

Tests used:
[1] = Antioxidant activity assessed as DPPH radical scavenging activity incubated for 30 mins under dark condition; type: functional
How it was run: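 Compounds serially diluted in EtOH (0.01−100 mg/mL) and added to freshly prepared DPPH (6 × 10−5 M in EtOH). Mixture shaken, kept 30 min in the dark, then absorbance read at 517 nm against a solvent blank. % scavenging is relative to a DPPH-only control, corrected for sample colour without DPPH. IC50 is the concentration giving 50% inhibition; triplicate runs.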

A549 [2] = test: Cytotoxicity against human A549 cells assessed as reduction in cell viability up to 120 ug/ml after 24 hrs by microscopic analysis; type: cell-based; conditions: a549, 24 h
How it was run: (§1)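 A549 cells seeded at 2 × 10^5/mL; after 24 h, exposed to compounds at 10−120 μg/mL for a further 24 h. Viability assessed by microscopic examination, Trypan blue (0.02%) exclusion and MTT reduction. Cytotoxicity expressed as % reduction in viable cells relative to cultures treated with DMSO alone.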

A549 [3] = test: Cytotoxicity against human A549 cells assessed as reduction in cell viability up to 120 ug/ml after 24 hrs by tryphan blue exclusion assay; type: cell-based; conditions: a549, 24 h; how it was run: as §1
A549 [4] = test: Cytotoxicity against human A549 cells assessed as reduction in cell viability up to 120 ug/ml after 24 hrs by MTT assay; type: cell-based; conditions: a549, 24 h; how it was run: as §1
Influenza A virus [5] = test: Antiviral activity against Influenza A virus (A/Puerto Rico/8/34(H1N1)) infected in A549 cells assessed as reduction in viral titer after 24 to 48 hrs by hemagglutination test; type: functional, organism-based; conditions: A/Puerto Rico/8/1934(H1N1)
How it was run: (§2)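 Confluent A549 monolayers (DMEM, 10% FBS) infected with PR8 at MOI 0.0001 for 1 h at 37 °C, PBS-washed, then kept in 2% FBS medium. Compounds in DMSO were diluted in DMEM to final 30, 40, 60, 80 or 120 μg/mL, added after adsorption and kept to the end. DMSO was at most 0.2%, with matching DMSO-treated controls and mock infection. Supernatant HAU read at 24 and 48 h with human type 0 Rh+ erythrocytes.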

Influenza A virus [6] = test: Antiviral activity against Influenza A virus (A/Puerto Rico/8/34(H1N1)) infected in A549 cells assessed as reduction in viral titer at 120 ug/ml after 24 to 48 hrs by hemagglutination test relative to control; type: functional, A/Puerto Rico/8/1934(H1N1); design: scale not given: the % may be the effect or the level left; how it was run: as §2

Q: With `Cc1cc(=O)oc2c(O)c(O)ccc12` [4-METHYLDAPHNETIN] as the compound, how does the IC50 [1] read?
A: 22000 µg/mL (≈ 114 mM)

Q: And the Activity (A549 [2])?
A: Non-Toxic

Q: What about the Activity (A549 [3]) of the same compound?
A: Non-Toxic

Q: And the Activity (A549 [4])?
A: Non-Toxic

Q: What about the Activity (Influenza A virus [5]) of the same compound?
A: Dose-dependent effect

Q: And the IC50 (Influenza A virus [5])?
A: 91.5 µg/mL (≈ 0.476 mM)

Q: With `O=c1cc(O)c2ccc(O)c(O)c2o1` as the compound, how does the IC50 [1] read?
A: 24100 µg/mL (≈ 124 mM)

Q: For `O=c1ccc2ccc(O)c(O)c2o1` [DAPHNETIN], which IC50 [1] is on record?
A: 27200 µg/mL (≈ 153 mM)

Q: And the IC50 (Influenza A virus [5])?
A: 146 µg/mL (≈ 0.818 mM)

Q: Which IC50 [1] does the source give for `O=c1ccc2c(O)c(O)c(O)cc2o1` here?
A: 2500 µg/mL (≈ 12.9 mM)

Q: What about the Activity (A549 [2]) of the same compound?
A: Non-Toxic

Q: What about the Activity (A549 [3]) of the same compound?
A: Non-Toxic

Q: What about the Activity (A549 [4]) of the same compound?
A: Non-Toxic

Q: What about the Activity (Influenza A virus [5]) of the same compound?
A: Dose-dependent effect

Q: And the IC50 (Influenza A virus [5])?
A: 47.9 µg/mL (≈ 0.247 mM)

Q: Which IC50 [1] does the source give for `O=c1ccc2ccc(O)cc2o1` [UMBELLIFERONE] here?
A: > 200000 µg/mL

Q: What about the Activity (A549 [2]) of the same compound?
A: Non-Toxic

Q: What about the Activity (A549 [3]) of the same compound?
A: Non-Toxic

Q: What about the Activity (A549 [4]) of the same compound?
A: Non-Toxic

Q: What about the Activity (Influenza A virus [5]) of the same compound?
A: Dose-dependent effect

Q: What about the IC50 (Influenza A virus [5]) of the same compound?
A: 110 µg/mL (≈ 0.678 mM)

Q: And the Activity (Influenza A virus [6])?
A: 50%

Q: What does the source list for `O=c1ccc2cc(O)ccc2o1` [6-HYDROXYCOUMARIN]?
A: IC50 [1]: > 200000 µg/mL; Activity (A549 [2]): Non-Toxic; Activity (A549 [3]): Non-Toxic; Activity (A549 [4]): Non-Toxic; Activity (Influenza A virus [5]): Dose-dependent effect; IC50 (Influenza A virus [5]): 110 µg/mL (≈ 0.678 mM); Activity (Influenza A virus [6]): 50%

Q: Which Activity (A549 [2]) does the source give for `Nc1ccc2c(C(F)(F)F)cc(=O)oc2c1` here?
A: Non-Toxic

Q: What about the Activity (A549 [3]) of the same compound?
A: Non-Toxic

Q: And the Activity (A549 [4])?
A: Non-Toxic

Q: And the Activity (Influenza A virus [5])?
A: Dose-dependent effect

Q: What about the IC50 (Influenza A virus [5]) of the same compound?
A: 51 µg/mL (≈ 0.223 mM)

Q: With `Nc1ccc2c(C(F)(F)F)cc(=O)oc2c1O` as the compound, how does the IC50 [1] read?
A: 9300 µg/mL (≈ 37.9 mM)

Q: And the Activity (A549 [2])?
A: Non-Toxic

Q: And the Activity (A549 [3])?
A: Non-Toxic

Q: And the Activity (A549 [4])?
A: Non-Toxic

Q: And the Activity (Influenza A virus [5])?
A: Dose-dependent effect

Q: And the IC50 (Influenza A virus [5])?
A: 47.8 µg/mL (≈ 0.195 mM)

Q: For `O=c1ccc2cc(O)c(O)cc2o1` [ESCULETIN], which IC50 [1] is on record?
A: 37700 µg/mL (≈ 212 mM)

Q: Which IC50 [1] does the source give for `O=c1ccc2cc(O)c(O)c(O)c2o1` here?
A: 8700 µg/mL (≈ 44.8 mM)

Q: And the Activity (A549 [2])?
A: Non-Toxic

Q: What about the Activity (A549 [3]) of the same compound?
A: Non-Toxic

Q: And the Activity (A549 [4])?
A: Non-Toxic

Q: And the Activity (Influenza A virus [5])?
A: Dose-dependent effect

Q: What about the IC50 (Influenza A virus [5]) of the same compound?
A: 69.9 µg/mL (≈ 0.36 mM)

Q: Which IC50 [1] does the source give for `COc1cc2ccc(=O)oc2c(O)c1O` [FRAXETIN] here?
A: 39200 µg/mL (≈ 188 mM)

Q: For `O=c1ccc2c(O)c(O)ccc2o1`, which Activity (A549 [2]) is on record?
A: Non-Toxic

Q: What about the Activity (A549 [3]) of the same compound?
A: Non-Toxic

Q: And the Activity (A549 [4])?
A: Non-Toxic

Q: What about the Activity (Influenza A virus [5]) of the same compound?
A: Dose-dependent effect

Q: And the IC50 (Influenza A virus [5])?
A: 106 µg/mL (≈ 0.598 mM)

Q: And the Activity (Influenza A virus [6])?
A: 50%
